Columns and labels:
[1] = test system: Canis familiaris; experiment: Evaluated for the heart rate at dose 1.0 mg/kg in 4 animals by poldine tachycardia test; assay type: functional, Canis lupus familiaris
Procedure, shortened: (§1)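 Poldine tachycardia: dogs prepared surgically as in the triazine method; poldine methyl sulfate 0.5 mg/kg iv, then 30 min later test agent in increasing doses (0.5/1.0/2.5 mg/kg) at 30-min intervals; read-out is the maximum percent decrease in heart rate at each dose.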

[2] = test system: Canis familiaris; experiment: Evaluated for the heart rate at dose 1.0 mg/kg in 4 animals by glucagon-induced tachycardia test; assay type: functional, Canis lupus familiaris
[3] = species on record: Canis familiaris; experiment: Cardiac slowing index was measured for potency and efficacy; assay type: functional, Canis lupus familiaris
Procedure, shortened: (§2)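 Triazine tachycardia in conscious dogs: carotid artery and jugular vein catheterized with heparinized saline; 18 h after surgery, triazine vasodilator U20388 12 mg/kg po; about 1 h later, dog in sling with arterial pressure and ECG monitored. Test agent infused iv at 0.8 (mg/kg)/min to 30 mg/kg total. D50 = dose giving 50% of maximal slowing in that animal; ΔHR50 = heart-rate change at D50; CS index = %ΔHR50/D50.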

[4] = test system: Canis familiaris; experiment: Evaluated for the heart rate at dose 2.5 mg/kg in 4 animals by poldine tachycardia test; assay type: functional, Canis lupus familiaris; procedure, shortened: as §1
[5] = test system: Canis familiaris; experiment: Evaluated for the heart rate at dose 0.5 mg/kg in 4 animals by poldine tachycardia test; assay type: functional, Canis lupus familiaris; procedure, shortened: as §1
[6] = test system: Canis familiaris; experiment: Evaluated for the heart rate at dose 2.5 mg/kg in 4 animals by glucagon-induced tachycardia test; assay type: functional, Canis lupus familiaris
[7] = test system: Canis familiaris; experiment: Evaluated for the heart rate at dose 5.0 mg/kg in 4 animals by aminophylline-induced sinus tachycardia test; assay type: functional, Canis lupus familiaris
[8] = test system: Canis familiaris; experiment: Change in heart rate at the above D50 dose in conscious dogs; assay type: functional, Canis lupus familiaris; procedure, shortened: as §2
[9] = test system: Canis familiaris; experiment: Dose required to achieve 50 % of maximal cardiac slowing in triazine tachycardia test in conscious dog; assay type: functional, Canis lupus familiaris; procedure, shortened: as §2
[10] = species on record: Canis familiaris; experiment: Relative activity (fraction of the most active compound 24) was determined; assay type: functional, Canis lupus familiaris
[11] = test system: Canis familiaris; experiment: Evaluated for the heart rate at dose 5.0 mg/kg in 4 animals by glucagon-induced tachycardia test; assay type: functional, Canis lupus familiaris
[12] = test system: Canis familiaris; experiment: Myocardial depression rating in anesthetized, ganglion-blocked dog; Weak activity.
[13] = test system: Canis familiaris; experiment: Evaluated for the heart rate at dose 2.5 mg/kg in 4 animals by aminophylline-induced sinus tachycardia test; assay type: functional, Canis lupus familiaris
[14] = test system: Canis familiaris; experiment: Evaluated for the heart rate at dose 1.0 mg/kg in 4 animals by aminophylline-induced sinus tachycardia test; assay type: functional, Canis lupus familiaris
[15] = species on record: Canis familiaris; experiment: Percent decrease from the initial evaluated heart rate (percent delta HR50/HR0 x 100); assay type: functional, Canis lupus familiaris; procedure, shortened: as §2
[16] = test system: Canis familiaris; experiment: Evaluated for the myocardial depression rating which is severe for the given compound in anesthetized, ganglion-blocked dog
[17] = species on record: Canis familiaris; experiment: Percent decrease from initial heart rate (percent delta HR50/HR0 x 100) in dogs; assay type: functional, Canis lupus familiaris; procedure, shortened: as §2
[18] = test system: Canis familiaris; experiment: Myocardial depression in conscious dog; Moderate activity.; assay type: functional, Canis lupus familiaris, Myocardium
[19] = test system: Canis familiaris; experiment: Myocardial depression in anesthetized, ganglion-blocked dog; Moderate activity.
[20] = species on record: Canis familiaris; experiment: Cardiac slowing index of the compound; assay type: functional, Canis lupus familiaris; procedure, shortened: as §2
[21] = test system: Canis familiaris; experiment: Evaluated for the heart rate at dose 1.0 mg/kg in 5 animals by glucagon-induced tachycardia test; assay type: functional, Canis lupus familiaris
[22] = test system: Canis familiaris; experiment: Evaluated for the heart rate at dose 2.5 mg/kg in 5 animals by glucagon-induced tachycardia test; assay type: functional, Canis lupus familiaris
[23] = test system: Canis familiaris; experiment: Evaluated for the myocardial depression rating which is barely observable for the given compound in anesthetized, ganglion-blocked dog
[24] = test system: Canis familiaris; experiment: Evaluated for the heart rate at dose 1.0 mg/kg in 3 animals by aminophylline-induced sinus tachycardia test; assay type: functional, Canis lupus familiaris
[25] = test system: Canis familiaris; experiment: Evaluated for the heart rate at dose 2.5 mg/kg in 3 animals by aminophylline-induced sinus tachycardia test; assay type: functional, Canis lupus familiaris
[26] = test system: Canis familiaris; experiment: Evaluated for the heart rate at dose 5.0 mg/kg in 3 animals by aminophylline-induced sinus tachycardia test; assay type: functional, Canis lupus familiaris
[27] = test system: Canis familiaris; experiment: Evaluated for the heart rate at dose 2.5 mg/kg in 6 animals by aminophylline-induced sinus tachycardia test; assay type: functional, Canis lupus familiaris
[28] = test system: Canis familiaris; experiment: Evaluated for the heart rate at dose 1.0 mg/kg in 6 animals by aminophylline-induced sinus tachycardia test; assay type: functional, Canis lupus familiaris
[29] = test system: Canis familiaris; experiment: Evaluated for the heart rate at dose 5.0 mg/kg in 6 animals by aminophylline-induced sinus tachycardia test; assay type: functional, Canis lupus familiaris
[30] = species on record: Canis familiaris; experiment: Evaluated for the dose required to achieve 50 % of the maximal cardiac slowing in the triazine tachycardia test.; assay type: functional, Canis lupus familiaris; procedure, shortened: as §2

Cc1[nH]c2ccccc2c1SCC/N=C1\CCCN1C
Max decrease in heart rate [1]: 25% | Max decrease in heart rate [2]: 20% | CS index [3]: 4.5 | Max decrease in heart rate [4]: 30% | Max decrease in heart rate [5]: 15% | Max decrease in heart rate [6]: 29% | Max decrease in heart rate [7]: 34% | Delta HR50 [8]: -34 beats min-1 | D50 [9]: 4.5 mg/kg | Relative activity [10]: 0.14 | Max decrease in heart rate [11]: 42% | MD [12]: 2.5 | Max decrease in heart rate [13]: 23% | Max decrease in heart rate [14]: 12% | Delta HR50 [15]: 20.2%

CCCc1[nH]c2ccccc2c1SCC/N=C1\CCCN1C
CS index [3]: 3.7 | Delta HR50 [8]: -62 beats min-1 | MD [16]: 4 | D50 [9]: 7.9 mg/kg | Relative activity [10]: 0.11 | Delta HR50 [17]: 29%

CN1CCC/C1=N\CCSc1cn(C/C=C/c2ccccc2)c2ccccc12
CS index [3]: 3.8 | Delta HR50 [8]: -58 beats min-1 | D50 [9]: 6.1 mg/kg | MD [18]: 3 | Relative activity [10]: 0.12 | Delta HR50 [17]: 23.5%

CCCCCCCCn1cc(SCC/N=C2\CCCN2C)c2ccccc21
Delta HR50 [8]: -32 beats min-1 | D50 [9]: 7.3 mg/kg | Delta HR50 [17]: 14.8% | MD [19]: 2 | CS index [20]: 2

CCCc1[nH]c2ccccc2c1SCCNC1=NCCN1C
CS index [3]: 6.3 | Delta HR50 [8]: -27 beats min-1 | MD [16]: 4 | D50 [9]: 2.1 mg/kg | Relative activity [10]: 0.2 | Delta HR50 [17]: 13.2%

CCn1cc(SCC/N=C2\CCCN2C)c2ccccc21
Max decrease in heart rate [1]: 34% | Max decrease in heart rate [21]: 28% | CS index [3]: 27.2 | Max decrease in heart rate [4]: 47% | Max decrease in heart rate [22]: 46% | Max decrease in heart rate [5]: 18% | Max decrease in heart rate [7]: 53% | Delta HR50 [8]: -39 beats min-1 | D50 [9]: 0.8 mg/kg | Relative activity [10]: 0.85 | MD [12]: 2 | Delta HR50 [17]: 21.8% | Max decrease in heart rate [13]: 43% | Max decrease in heart rate [14]: 27%

CC(C)COCC(CN(Cc1ccccc1)c1ccccc1)N1CCCC1 (stereo not given) [BEPRIDIL]
Max decrease in heart rate [1]: 18% | MD [23]: 1 | Max decrease in heart rate [2]: 16% | Max decrease in heart rate [24]: 13% | CS index [3]: 7.4 | Max decrease in heart rate [4]: 25% | Max decrease in heart rate [5]: 10% | Max decrease in heart rate [6]: 30% | Delta HR50 [8]: -30 beats min-1 | D50 [9]: 2 mg/kg | Relative activity [10]: 0.23 | Max decrease in heart rate [25]: 23% | Max decrease in heart rate [11]: 45% | Delta HR50 [17]: 14.8% | Max decrease in heart rate [26]: 39%

COc1ccc(CC/N=C2/CCCN2C)cc1OC [MIXIDINE]
Max decrease in heart rate [1]: 24% | MD [23]: 1 | CS index [3]: 5.9 | Max decrease in heart rate [4]: 35% | Max decrease in heart rate [27]: 25% | Max decrease in heart rate [5]: 12% | Max decrease in heart rate [6]: 16% | Max decrease in heart rate [28]: 6% | Delta HR50 [8]: -34 beats min-1 | D50 [9]: 3.3 mg/kg | Relative activity [10]: 0.18 | Max decrease in heart rate [29]: 33% | Max decrease in heart rate [11]: 28% | Delta HR50 [17]: 19.6%

CC(C)NCC(O)COc1cccc2ccccc12 (stereo not given) [PROPRANOLOL]
Max decrease in heart rate [1]: 32% | D50 [30]: 6.7 mg/kg | Max decrease in heart rate [2]: 3% | CS index [3]: 4.2 | Max decrease in heart rate [4]: 38% | Max decrease in heart rate [5]: 21% | Max decrease in heart rate [6]: 9% | Max decrease in heart rate [7]: 37% | Delta HR50 [8]: -66 beats min-1 | Relative activity [10]: 0.13 | Delta HR50 [17]: 28.5% | MD [19]: 3 | Max decrease in heart rate [13]: 32% | Max decrease in heart rate [14]: 24%
